# Measured values: ChEMBL document CHEMBL2062373, “Discovery of pyrroloaminopyrazoles as novel PAK inhibitors” (J Med Chem, 2012)
# What was measured:
# [1] = Clearance in dog; assay type: ADME, organism-based, Canis lupus familiaris; conditions: in vivo
# [2] = target: T1, Mitogen-activated protein kinase 1 (Homo sapiens, UniProt P28482); test: Inhibition of Erk2 at 1000 nM
# [3] = target: Cyclin-dependent kinase 2 (Homo sapiens, UniProt P24941)
# [4] = Octanol/buffer partition coefficient, log D of the compound at pH 7.4; assay type: physicochemical
# [5] = target: T2, Serine/threonine-protein kinase D3 (Homo sapiens) (UniProt O94806); test: Inhibition of PKD3; conditions: concentration not given here
# T2 sequence (whole entry): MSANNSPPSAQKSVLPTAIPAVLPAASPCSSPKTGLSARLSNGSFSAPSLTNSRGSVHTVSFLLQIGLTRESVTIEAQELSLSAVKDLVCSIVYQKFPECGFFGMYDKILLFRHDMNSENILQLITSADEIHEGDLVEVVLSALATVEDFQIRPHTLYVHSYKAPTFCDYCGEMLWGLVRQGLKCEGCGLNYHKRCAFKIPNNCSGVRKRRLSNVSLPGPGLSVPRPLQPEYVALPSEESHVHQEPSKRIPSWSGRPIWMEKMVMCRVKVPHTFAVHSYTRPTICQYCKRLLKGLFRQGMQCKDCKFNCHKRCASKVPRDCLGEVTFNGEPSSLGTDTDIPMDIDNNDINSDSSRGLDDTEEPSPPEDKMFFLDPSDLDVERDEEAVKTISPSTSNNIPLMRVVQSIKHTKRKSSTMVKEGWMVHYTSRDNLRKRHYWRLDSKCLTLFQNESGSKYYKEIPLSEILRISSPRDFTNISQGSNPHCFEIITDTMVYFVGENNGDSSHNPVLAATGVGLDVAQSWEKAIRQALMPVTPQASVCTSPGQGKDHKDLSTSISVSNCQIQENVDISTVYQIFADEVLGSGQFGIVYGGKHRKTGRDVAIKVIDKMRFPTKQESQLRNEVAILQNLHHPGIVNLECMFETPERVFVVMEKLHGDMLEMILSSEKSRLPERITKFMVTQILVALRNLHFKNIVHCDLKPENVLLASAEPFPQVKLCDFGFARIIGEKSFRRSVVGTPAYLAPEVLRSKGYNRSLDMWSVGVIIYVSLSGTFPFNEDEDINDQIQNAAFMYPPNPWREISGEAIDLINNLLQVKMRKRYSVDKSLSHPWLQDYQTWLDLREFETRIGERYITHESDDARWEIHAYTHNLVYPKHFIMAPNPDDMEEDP
# [6] = Oral bioavailability in rat at 10 mg/kg; assay type: ADME, organism-based; conditions: in vivo
# [7] = tested on: Mus musculus; test: Free dug level in mouse xenografted with human M24 cells at 15 mg/kg, po BID for 15 days; assay type: ADME, organism-based; parameters: dose 15 mg/kg, route oral; conditions: in vivo, 360 h
# Outline: (§1)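 The read-out is free drug exposure, reported as unbound average concentration (free Cave) in nM. It was obtained from mice dosed orally at the stated regimen, sid or bid, during the xenograft efficacy study.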
# [8] = target: Serine/threonine-protein kinase PAK 4 (Homo sapiens, UniProt O96013); test: Inhibition of PAK4-mediated GEF-H1 phosphorylation at Ser810 by cell based assay; conditions: read-out: EC50
# Sequence of Serine/threonine-protein kinase PAK 4 (O96013 whole entry): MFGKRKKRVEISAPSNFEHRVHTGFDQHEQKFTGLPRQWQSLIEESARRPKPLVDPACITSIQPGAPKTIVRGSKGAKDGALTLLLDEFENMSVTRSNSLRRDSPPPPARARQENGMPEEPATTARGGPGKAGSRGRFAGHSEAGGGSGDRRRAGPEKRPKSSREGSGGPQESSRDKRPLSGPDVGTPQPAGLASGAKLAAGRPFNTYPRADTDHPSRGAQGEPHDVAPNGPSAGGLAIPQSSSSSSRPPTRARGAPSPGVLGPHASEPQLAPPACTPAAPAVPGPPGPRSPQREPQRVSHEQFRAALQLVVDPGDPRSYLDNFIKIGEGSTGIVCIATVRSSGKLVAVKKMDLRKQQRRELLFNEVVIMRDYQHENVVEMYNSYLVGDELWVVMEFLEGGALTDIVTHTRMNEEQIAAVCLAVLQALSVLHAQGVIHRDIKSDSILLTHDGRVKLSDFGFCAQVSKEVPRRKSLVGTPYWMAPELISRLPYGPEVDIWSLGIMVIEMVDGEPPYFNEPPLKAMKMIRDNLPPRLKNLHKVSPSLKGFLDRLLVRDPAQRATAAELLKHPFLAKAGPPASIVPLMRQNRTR
# [9] = Antitumor activity against human M24 cells xenografted in mouse assessed as tumor growth inhibition at 7.5 mg/kg, po BID for 15 days; assay type: functional; conditions: M24, 360 h, read-out: TGI
# [10] = target: T1, Mitogen-activated protein kinase 1; test: Inhibition of Erk2
# [11] = target: Mitogen-activated protein kinase 3 (Homo sapiens) (UniProt P27361); test: Inhibition of ERK1; conditions: concentration not given here
# Sequence of Mitogen-activated protein kinase 3 (Homo sapiens) (P27361 whole entry): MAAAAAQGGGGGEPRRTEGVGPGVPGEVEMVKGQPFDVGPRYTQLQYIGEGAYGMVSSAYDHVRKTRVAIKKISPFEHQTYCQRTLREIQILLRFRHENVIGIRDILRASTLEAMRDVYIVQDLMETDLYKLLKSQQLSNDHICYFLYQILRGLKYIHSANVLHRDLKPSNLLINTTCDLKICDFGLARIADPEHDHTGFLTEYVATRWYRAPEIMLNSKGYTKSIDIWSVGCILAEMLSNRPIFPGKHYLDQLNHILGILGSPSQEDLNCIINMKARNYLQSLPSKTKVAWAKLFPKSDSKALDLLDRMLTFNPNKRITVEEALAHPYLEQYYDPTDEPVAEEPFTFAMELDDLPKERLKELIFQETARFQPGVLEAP
# [12] = Half life in rat at 5 mg/kg, iv and 10 mg/kg, po; assay type: ADME, organism-based; conditions: in vivo
# [13] = tested on: Mus musculus; test: Free dug level in mouse xenografted with human M24 cells at 3.75 mg/kg, po BID for 15 days; assay type: ADME, organism-based; parameters: dose 3.75 mg/kg, route oral; conditions: in vivo, 360 h
# [14] = target: T3, Glycogen synthase kinase-3 beta (Homo sapiens, UniProt P49841)
# Target sequence in this assay (P49841 whole entry): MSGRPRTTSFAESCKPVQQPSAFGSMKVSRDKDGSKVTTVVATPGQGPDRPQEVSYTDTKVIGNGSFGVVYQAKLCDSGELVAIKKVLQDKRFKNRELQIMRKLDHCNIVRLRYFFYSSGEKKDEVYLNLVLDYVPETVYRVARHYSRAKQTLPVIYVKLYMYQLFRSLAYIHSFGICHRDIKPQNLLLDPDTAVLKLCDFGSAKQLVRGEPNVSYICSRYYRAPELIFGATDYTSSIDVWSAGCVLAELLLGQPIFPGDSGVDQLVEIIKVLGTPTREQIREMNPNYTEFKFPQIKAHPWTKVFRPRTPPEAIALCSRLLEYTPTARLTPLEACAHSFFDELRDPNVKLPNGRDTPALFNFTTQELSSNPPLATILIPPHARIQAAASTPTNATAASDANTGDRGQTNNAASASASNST
# [15] = Antitumor activity against human M24 cells xenografted in mouse assessed as tumor growth inhibition at 15 mg/kg, po BID for 15 days; assay type: functional; conditions: M24, 360 h, read-out: TGI
# [16] = Metabolic stability in human liver microsomes assessed as extraction ratio; assay type: ADME, Microsome; conditions: read-out: ERH
# [17] = species: Homo sapiens; test: Inhibition of RSK at 1000 nM
# [18] = Volume of distribution at steady state in rat at 5 mg/kg, iv and 10 mg/kg, po; assay type: ADME, organism-based; conditions: in vivo, read-out: Vdss
# [19] = Half life in dog; assay type: ADME, organism-based, Canis lupus familiaris; conditions: in vivo
# [20] = Efflux ratio of permeability from basolateral to apical side over apical to basolateral side in human Caco2 cells; assay type: ADME, cell-based; conditions: Caco-2
# [21] = Oral bioavailability in dog; assay type: ADME, organism-based, Canis lupus familiaris; conditions: in vivo
# [22] = target: T3, Glycogen synthase kinase-3 beta; test: Inhibition of GSK3beta at 1000 nM
# Target sequence in this assay (P49841 whole entry, looked up): as the sequence (P49841 whole entry) above
# [23] = target: Serine/threonine-protein kinase MARK1 (Homo sapiens, UniProt Q9P0L2); test: Inhibition of MARK1
# Sequence of Serine/threonine-protein kinase MARK1 (Q9P0L2 whole entry): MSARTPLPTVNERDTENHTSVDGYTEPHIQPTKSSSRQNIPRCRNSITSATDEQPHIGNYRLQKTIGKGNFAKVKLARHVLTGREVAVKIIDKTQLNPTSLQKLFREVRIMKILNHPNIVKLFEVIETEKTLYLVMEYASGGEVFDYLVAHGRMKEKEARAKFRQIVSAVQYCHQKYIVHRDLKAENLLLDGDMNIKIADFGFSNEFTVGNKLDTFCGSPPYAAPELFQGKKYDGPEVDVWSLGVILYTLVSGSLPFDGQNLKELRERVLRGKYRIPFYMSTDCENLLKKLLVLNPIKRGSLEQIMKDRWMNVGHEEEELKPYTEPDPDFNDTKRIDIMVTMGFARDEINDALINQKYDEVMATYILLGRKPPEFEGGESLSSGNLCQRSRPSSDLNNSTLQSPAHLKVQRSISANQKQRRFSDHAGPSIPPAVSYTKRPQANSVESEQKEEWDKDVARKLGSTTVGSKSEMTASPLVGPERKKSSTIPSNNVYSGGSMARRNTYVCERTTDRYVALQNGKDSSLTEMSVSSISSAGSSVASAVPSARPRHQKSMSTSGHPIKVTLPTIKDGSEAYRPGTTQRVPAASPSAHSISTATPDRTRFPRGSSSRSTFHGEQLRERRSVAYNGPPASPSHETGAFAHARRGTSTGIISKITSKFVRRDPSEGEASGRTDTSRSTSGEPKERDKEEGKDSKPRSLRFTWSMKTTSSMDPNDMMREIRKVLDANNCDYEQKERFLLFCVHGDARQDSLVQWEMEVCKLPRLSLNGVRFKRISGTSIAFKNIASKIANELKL
# [24] = tested on: HCT-116; test: Antitumor activity against human HCT116 cells xenografted in mouse assessed as tumor growth inhibition at 12.5 mg/kg, po BID for 15 days; assay type: functional; conditions: HCT-116, 360 h, read-out: TGI
# Outline: (§2)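 HCT-116 colon carcinoma xenografts in mice. Compound given orally twice daily. Efficacy expressed as percent tumour growth inhibition (TGI).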
# [25] = species: Homo sapiens; test: Inhibition of PCTAIRE; conditions: concentration not given here
# [26] = target: AMP-activated protein kinase, AMPK (Homo sapiens) (UniProt P54646+O43741+P54619+Q9UGJ0+Q9Y478+Q13131+Q9UGI9); test: Inhibition of AMPK at 1000 nM; assay type: protein-complex assay
# [27] = Clearance in rat at 5 mg/kg, iv and 10 mg/kg, po; assay type: ADME, organism-based; conditions: in vivo
# [28] = Antitumor activity against human M24 cells xenografted in mouse assessed as tumor growth inhibition at 3.75 mg/kg, po BID for 15 days; assay type: functional; conditions: M24, 360 h, read-out: TGI
# [29] = tested on: Mus musculus; test: Free dug level in mouse xenografted with human M24 cells at 7.5 mg/kg, po BID for 15 days; assay type: ADME, organism-based; parameters: dose 7.5 mg/kg, route oral; conditions: in vivo, 360 h; outline: as §1
# [30] = tested on: HCT-116; test: Antitumor activity against human HCT116 cells xenografted in mouse assessed as tumor growth inhibition at 20 mg/kg, po BID for 15 days; assay type: functional; conditions: HCT-116, 360 h, read-out: TGI; outline: as §2
# [31] = species: Homo sapiens; test: Inhibition of PKA at 1000 nM
# T1 sequence (P28482 whole entry): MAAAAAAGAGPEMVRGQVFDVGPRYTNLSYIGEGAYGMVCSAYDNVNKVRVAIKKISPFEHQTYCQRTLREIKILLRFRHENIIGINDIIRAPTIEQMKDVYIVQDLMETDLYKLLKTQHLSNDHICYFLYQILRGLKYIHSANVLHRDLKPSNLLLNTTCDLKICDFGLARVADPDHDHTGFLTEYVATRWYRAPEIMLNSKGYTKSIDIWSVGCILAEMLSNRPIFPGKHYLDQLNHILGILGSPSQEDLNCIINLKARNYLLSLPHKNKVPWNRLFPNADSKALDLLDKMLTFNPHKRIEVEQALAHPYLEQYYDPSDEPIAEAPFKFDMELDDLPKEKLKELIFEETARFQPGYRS
structure (smiles),measurement,setting,value
CN(C)C[C@@H](OC(=O)N1Cc2c(NC(=O)C(C)(C)C)n[nH]c2C1(C)C)c1ccccc1,clearance,[1],12 mL/min/kg
same,inhibition,[2],> 70%
same,IC50,[3],450 nM
same,logD,[4],2.52
same,inhibition,[5],> 40%
same,bioavailability,[6],15%
same,Drug uptake(free),[7],50.5 nM
same,EC50,[8],4 nM
same,inhibition in vivo at 7.5 mg/kg,[9],61%
same,IC50,[10],170 nM
same,inhibition,[11],> 40%
same,half-life,[12],0.8 h
same,Drug uptake(free),[13],5.3 nM
same,IC50,[14],227 nM
same,inhibition in vivo at 15 mg/kg,[15],68%
same,hepatic extraction ratio,[16],0.44
same,inhibition,[17],> 70%
same,Vd,[18],2.8 L/kg
same,half-life,[19],2.2 h
same,efflux ratio,[20],9.9
same,bioavailability,[21],20%
same,inhibition,[22],> 70%
same,IC50,[23],115 nM
same,inhibition in vivo at 12.5 mg/kg,[24],37%
same,inhibition,[25],> 40%
same,inhibition,[26],> 70%
same,clearance,[27],52 mL/min/kg
same,inhibition in vivo at 3.75 mg/kg,[28],41%
same,Drug uptake(free),[29],28.3 nM
same,inhibition in vivo at 20 mg/kg,[30],52%
same,inhibition,[31],> 70%
